pEC50, pIC50: −log10 of the molar value. The source made the active and inactive calls. The calls are words filed in the database; no cut-off is given here.

In data set [1] the target is T1, Glucagon-like peptide 1 receptor (Homo sapiens, UniProt P43220). In words: Positive allosteric modulation of human recombinant GLP1 receptor expressed in 9-3-H cells by calcium mobilization assay. The data set is classed as functional, cell-based. To be noted: for pEC50: read-out: EC50; for EC50: read-out: pEC50 (converted).
In data set [2] the target is T1, Glucagon-like peptide 1 receptor. In words: Positive allosteric modulation of human recombinant GLP1 receptor expressed in 9-3-H cells by calcium mobilization assay relative to control. It is filed as functional, cell-based. (In general: Calcium assays in cells follow changes in intracellular calcium, usually with a dye or a luminescent sensor.)
For data set [3], the target named is Glucagon receptor (Homo sapiens) (UniProt P47871). In words: Activity at glucagon receptor (unknown origin).
The target in data set [4] is Melanocortin receptor 4 (Homo sapiens) (UniProt P32245). In words: Activity at melanocortin 4 receptor (unknown origin).
For data set [5], the target named is T2, Cytochrome P450 1A2 (Homo sapiens, UniProt P05177).
T2 sequence (P05177 whole entry): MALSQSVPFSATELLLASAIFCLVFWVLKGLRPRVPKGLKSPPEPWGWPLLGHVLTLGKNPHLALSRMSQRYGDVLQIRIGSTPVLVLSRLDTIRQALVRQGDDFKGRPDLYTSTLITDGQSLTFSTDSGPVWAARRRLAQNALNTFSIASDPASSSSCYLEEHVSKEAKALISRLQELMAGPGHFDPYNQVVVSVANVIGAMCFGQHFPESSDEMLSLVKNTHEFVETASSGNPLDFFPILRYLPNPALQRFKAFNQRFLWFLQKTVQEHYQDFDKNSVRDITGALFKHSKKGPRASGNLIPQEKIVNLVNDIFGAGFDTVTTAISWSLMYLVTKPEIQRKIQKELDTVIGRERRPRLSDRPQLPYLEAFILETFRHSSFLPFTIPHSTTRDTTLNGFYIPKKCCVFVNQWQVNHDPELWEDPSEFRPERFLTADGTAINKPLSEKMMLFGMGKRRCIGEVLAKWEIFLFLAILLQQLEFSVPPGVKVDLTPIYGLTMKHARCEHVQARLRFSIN
In words: Inhibition of CYP1A2 (unknown origin). It is filed as ADME. In a few lines: (§1)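 An in vitro cassette P450 inhibition assay was run in microsomes, with 1A2, 2C9, 2D6 and 3A4 tested together. IC50 values are reported in μM.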

Data set [6] deals with Plasma. The experiment in a line: Fraction unbound in rat plasma. The data set is classed as ADME, cell-free.
For data set [7], the target named is Cytochrome P450 3A4 (Homo sapiens, UniProt P08684). In words: Inhibition of CYP3A4 (unknown origin).
The subject of data set [8] is Plasma. In words: Fraction unbound in human plasma. It is filed as ADME, cell-free.
For data set [9], the target named is Cytochrome P450 2D6 (Homo sapiens, UniProt P10635). The experiment in a line: Inhibition of CYP2D6 (unknown origin). It is filed as ADME. In a few lines: as §1
In data set [10] the target is Cytochrome P450 2C9 (Homo sapiens, UniProt P11712). In words: Inhibition of CYP2C9 (unknown origin). The data set is classed as ADME. In a few lines: as §1
The target of data set [11] is T1, Glucagon-like peptide 1 receptor. The experiment in a line: Positive allosteric modulation of human recombinant GLP1 receptor expressed in 9-3-H cells by calcium mobilization assay in presence of EC20 of liragulitide. It is filed as functional, cell-based.
The target is the same in data set [12]. In words: Positive allosteric modulation of human recombinant GLP1 receptor expressed in 9-3-H cells assessed as fold change at 30 uM by calcium mobilization assay […] relative to control. The data set is classed as functional, cell-based.
Data set [13] is described as follows: Intrinsic clearance in rat liver microsomes. It is filed as ADME. The conditions noted are these: read-out: CLH. A general note: Microsomes from liver hold many membrane-bound enzymes, among them those of drug oxidation.
The test system of data set [14] is Nucleic Acid. The experiment in a line: Ratio of drug level in brain to plasma at 10 mg/kg, ip. More on the design: dose 10 mg/kg, route intraperitoneal. The conditions noted are these: rat. The data set is classed as ADME, organism-based. In a few lines: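 Rats were dosed IP at 10 mg/kg. Plasma and brain levels were measured at 0.5 h, and the brain:plasma ratio was given as Kp and as Kp,uu, using unbound fractions.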

The test system of data set [15] is Brain. The experiment in a line: Fraction unbound in rat brain homogenate. The data set is classed as ADME, tissue-based.
For data set [16], the target named is T1, Glucagon-like peptide 1 receptor. The experiment in a line: Positive allosteric modulation of human recombinant GLP1 receptor expressed in 9-3-H cells by calcium mobilization assay in presence of EC20 of GLP1 relative to control. The data set is classed as functional, cell-based.
The target is the same in data set [17]. In words: Positive allosteric modulation of human recombinant GLP1 receptor expressed in 9-3-H cells by calcium mobilization assay in presence of EC20 of liragulitide relative to control. It is filed as functional, cell-based.
Data set [18] shares this target. In words: Positive allosteric modulation of human recombinant GLP1 receptor expressed in 9-3-H cells by calcium mobilization assay in presence of EC20 of GLP1. The data set is classed as functional, cell-based.
The target is the same in data set [19]. The experiment in a line: Positive allosteric modulation of human recombinant GLP1 receptor expressed in 9-3-H cells by calcium mobilization assay in presence of EC20 of exenatide relative to control. It is filed as functional, cell-based.
Data set [20] is described as follows: Intrinsic clearance in human liver microsomes. It is filed as ADME. To be noted: read-out: CLH. In a few lines: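 Human liver microsome clearance was scaled to predicted hepatic clearance by the well-stirred model. The model used 20 g liver per kg body weight and 21 mL/kg hepatic blood flow.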
The target in data set [21] is T1, Glucagon-like peptide 1 receptor. The experiment in a line: Positive allosteric modulation of human recombinant GLP1 receptor expressed in 9-3-H cells by calcium mobilization assay in presence of EC20 of exenatide. The data set is classed as functional, cell-based.
Data set [22] relates to Rattus norvegicus. In words: Volume of distribution at steady state in rat at 1 mg/kg, iv and […], po. To be noted: in vivo. It is filed as ADME, organism-based. More on the design: dose 1 mg/kg, route oral. An outline of the steps: (§2)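 Male Sprague–Dawley rats were dosed IV at 1 mg/kg and PO at […]. Plasma pharmacokinetic parameters were derived from these doses.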

A short description of data set [23]: Half life in rat at 1 mg/kg, iv and […], po. To be noted: in vivo. The data set is classed as ADME, organism-based. More on the design: dose 1 mg/kg, route oral. An outline of the steps:
as §2

T1 sequence (P43220 whole entry): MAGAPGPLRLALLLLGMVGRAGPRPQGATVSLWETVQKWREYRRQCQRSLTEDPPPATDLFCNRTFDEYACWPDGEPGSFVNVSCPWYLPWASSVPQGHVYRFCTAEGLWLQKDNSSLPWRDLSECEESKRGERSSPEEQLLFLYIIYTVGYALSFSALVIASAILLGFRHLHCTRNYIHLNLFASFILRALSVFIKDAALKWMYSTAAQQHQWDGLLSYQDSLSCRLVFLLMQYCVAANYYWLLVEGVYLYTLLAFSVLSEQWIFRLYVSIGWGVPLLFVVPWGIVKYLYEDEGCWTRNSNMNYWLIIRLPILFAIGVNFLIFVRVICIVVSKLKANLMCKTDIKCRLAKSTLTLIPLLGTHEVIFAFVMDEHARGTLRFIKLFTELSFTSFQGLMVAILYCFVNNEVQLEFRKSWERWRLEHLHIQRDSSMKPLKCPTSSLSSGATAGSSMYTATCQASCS
Sequence of Cytochrome P450 2C9 (P11712 whole entry): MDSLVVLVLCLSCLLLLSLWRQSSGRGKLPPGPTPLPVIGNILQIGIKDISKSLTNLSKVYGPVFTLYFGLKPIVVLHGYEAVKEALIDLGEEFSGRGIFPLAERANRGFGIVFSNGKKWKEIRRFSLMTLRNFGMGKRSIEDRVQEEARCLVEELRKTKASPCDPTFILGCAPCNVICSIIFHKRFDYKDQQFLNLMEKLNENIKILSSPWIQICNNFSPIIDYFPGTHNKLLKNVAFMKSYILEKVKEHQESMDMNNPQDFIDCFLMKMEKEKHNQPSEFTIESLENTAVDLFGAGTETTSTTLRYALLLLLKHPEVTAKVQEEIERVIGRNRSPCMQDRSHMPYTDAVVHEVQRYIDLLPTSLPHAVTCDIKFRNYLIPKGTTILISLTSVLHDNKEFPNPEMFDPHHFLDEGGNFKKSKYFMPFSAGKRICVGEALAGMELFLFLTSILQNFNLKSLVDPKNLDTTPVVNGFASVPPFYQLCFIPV
Sequence of Cytochrome P450 2D6 (P10635 whole entry): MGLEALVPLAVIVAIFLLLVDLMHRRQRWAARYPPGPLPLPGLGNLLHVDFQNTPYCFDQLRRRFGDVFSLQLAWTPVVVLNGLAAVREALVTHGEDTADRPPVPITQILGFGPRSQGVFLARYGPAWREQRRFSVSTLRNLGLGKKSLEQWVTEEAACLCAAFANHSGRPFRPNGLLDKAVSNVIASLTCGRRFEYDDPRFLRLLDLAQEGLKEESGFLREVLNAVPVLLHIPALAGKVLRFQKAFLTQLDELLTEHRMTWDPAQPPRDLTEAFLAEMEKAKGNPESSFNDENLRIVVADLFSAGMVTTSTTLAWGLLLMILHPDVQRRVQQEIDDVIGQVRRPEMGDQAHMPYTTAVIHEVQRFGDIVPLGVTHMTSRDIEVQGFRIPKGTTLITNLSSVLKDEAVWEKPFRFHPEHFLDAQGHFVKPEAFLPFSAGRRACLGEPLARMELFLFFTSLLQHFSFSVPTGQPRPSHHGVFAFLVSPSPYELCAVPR
Sequence of Cytochrome P450 3A4 (P08684 whole entry): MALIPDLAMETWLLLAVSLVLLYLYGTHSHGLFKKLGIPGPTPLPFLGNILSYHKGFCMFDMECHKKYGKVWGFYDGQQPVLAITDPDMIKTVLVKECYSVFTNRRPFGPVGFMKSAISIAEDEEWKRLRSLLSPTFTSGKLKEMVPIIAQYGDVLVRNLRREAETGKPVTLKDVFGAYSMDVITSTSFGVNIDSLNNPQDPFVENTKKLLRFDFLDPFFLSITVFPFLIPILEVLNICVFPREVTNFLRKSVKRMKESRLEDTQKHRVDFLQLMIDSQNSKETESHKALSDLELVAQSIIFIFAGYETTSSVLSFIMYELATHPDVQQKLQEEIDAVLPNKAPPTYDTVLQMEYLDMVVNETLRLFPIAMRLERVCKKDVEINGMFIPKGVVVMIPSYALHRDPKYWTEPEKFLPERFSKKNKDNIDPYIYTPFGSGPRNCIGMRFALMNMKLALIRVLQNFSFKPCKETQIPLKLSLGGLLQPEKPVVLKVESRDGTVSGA
Sequence of Glucagon receptor (Homo sapiens) (P47871 whole entry, looked up): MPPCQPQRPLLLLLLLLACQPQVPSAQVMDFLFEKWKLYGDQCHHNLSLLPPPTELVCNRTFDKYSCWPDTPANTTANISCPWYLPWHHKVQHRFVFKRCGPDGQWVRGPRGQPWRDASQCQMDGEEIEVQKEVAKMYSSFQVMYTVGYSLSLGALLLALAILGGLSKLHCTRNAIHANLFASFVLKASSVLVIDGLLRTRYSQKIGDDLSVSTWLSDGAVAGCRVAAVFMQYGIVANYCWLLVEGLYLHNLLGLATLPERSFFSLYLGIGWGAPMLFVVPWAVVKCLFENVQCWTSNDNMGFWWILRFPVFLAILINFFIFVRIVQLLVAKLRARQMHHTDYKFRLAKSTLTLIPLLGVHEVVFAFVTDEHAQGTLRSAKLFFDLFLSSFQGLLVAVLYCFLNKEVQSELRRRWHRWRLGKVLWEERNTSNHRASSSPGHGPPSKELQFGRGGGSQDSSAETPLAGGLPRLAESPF
Sequence of Melanocortin receptor 4 (Homo sapiens) (P32245 whole entry): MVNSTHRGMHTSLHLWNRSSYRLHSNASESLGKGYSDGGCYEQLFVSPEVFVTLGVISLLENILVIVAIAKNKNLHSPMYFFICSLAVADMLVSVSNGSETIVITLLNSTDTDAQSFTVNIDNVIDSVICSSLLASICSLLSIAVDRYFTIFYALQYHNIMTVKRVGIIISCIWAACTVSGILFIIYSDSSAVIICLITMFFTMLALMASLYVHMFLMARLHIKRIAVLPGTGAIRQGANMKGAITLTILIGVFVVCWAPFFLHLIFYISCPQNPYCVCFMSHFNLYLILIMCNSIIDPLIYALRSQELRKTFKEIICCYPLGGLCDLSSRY

Usually pEC50 stands for the EC50 on a negative log10 scale, so that one unit is a factor of ten. For orientation: Emax means the greatest response seen or fitted, relative to the assay's reference. On to `Cn1c2ccccc2c2c(C(=O)NC[C@@H]3CCCN3CCc3ccccc3)cn(C3CCCC3)c(=O)c21`, for which, in data set [1], the pEC50 is 4.85 and the EC50 was 18.2 µM. For the same compound, the Emax in data set [2] was determined as 68.5%.
Take `CCN1CCCC1CNC(=O)c1cn(C2CCCC2)c(=O)c2c1c1ccccc1n2C` (racemic): the result in data set [3] and in [4] was inactive. Also, in data set [1], the pEC50 was 5.39. Further, the Emax in data set [2] was 58.9%.
Turning to `COc1ccccc1CN1CCC[C@H]1CNC(=O)c1cn(C2CCCC2)c(=O)c2c1c1ccccc1n2C`, the pEC50 in data set [1] is 4.92. Further, the Emax in data set [2] stood at 68.3%.
For orientation: pIC50 means the negative decadic logarithm of the IC50, by convention in mol/L. With `CCN1CCC[C@H]1CNC(=O)c1cn(C2CCCC2)c(=O)c2c1c1ccccc1n2C`, the pIC50 in data set [5] was under 4.70; in data set [7], 5.49; in data set [9], under 4.70; in data set [10], under 4.70. The Fu in data set [6] and in data set [8] was over 10% each time. The pEC50 in data set [1] was 5.62. The EC50 in data set [1] was 2.04 µM. The Emax in data set [2] was 53.4%.
For `CCCN1CCC[C@H]1CNC(=O)c1cn(C2CCCC2)c(=O)c2c1c1ccccc1n2C`, the pEC50 in data set [1] is 5.19. In addition, the Emax in data set [2] worked out at 48.4%.
One may read the Kp as tissue or fluid exposure divided by exposure in the circulation. In general, half-life refers to the time in which the quantity being followed falls by half. Take `CC(C)N1CCC[C@H]1CNC(=O)c1cn(C2CCCC2)c(=O)c2c1c1ccccc1n2C`: the pIC50 in [5] and in [10] was under 4.52 in each case. For the same compound, the pEC50 in data set [11] is 4.52; in [18] it was 5.74; in data set [21] it was 5.08; in [1] it was 5.89. For the same compound, the Emax in data set [12] is 20%; in [16] it was 59.2%; in data set [17], 59.2%; in [19], 71.5%; in data set [2] it was 59.2%. Also, the Fu in data set [6] is recorded as 0.158; in data set [15] it was 0.015; in [8], 0.146. Further, the CLint scaled in data set [13] amounted to 19.9 mL/min/kg; in data set [20] it was 69.9 mL/min/kg. In addition, in data set [14], the “K(p,uu,brain)” value amounted to 0.27. In data set [14], the Kp was 2.7. In addition, the Vdss in [22] stood at 4 L/kg. In addition, the half-life in [23] turned out to be 58 min.
Turning to `CCCCCCN1CCC[C@H]1CNC(=O)c1cn(C2CCCC2)c(=O)c2c1c1ccccc1n2C`, the pEC50 in data set [1] was 4.99. Also, the Emax in [2] is 55.7%.

The record behind these values is ChEMBL document CHEMBL3351313, “Discovery of (S)-2-cyclopentyl-N-((1-isopropylpyrrolidin2-yl)-9-methyl-1-oxo-2,9-dihydro-1H-pyrrido[3,4-b]indole-4-carboxamide (VU0453379): a novel, CNS penetrant glucagon-like peptide 1 receptor (GLP-1R) positive allosteric modulator (PAM)” (J Med Chem, 2014).
